Screens as filed in PubChem.
The list is not random: actives were taken first. Their share in the collection is about 0.57%.
Arrestin-AP2 inh: human beta-arrestin and AP2 interaction inhibition; FITC-arrestin peptide / GST-AP2 beads, flow cytometry; AP2 beta2 appendage carries R879A mutation; inhibition, % at 10 µM; hit rate 0.31% among 340,000; AID 504490;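 active means inhibition above a set limit, near 3 SD of compounds lacking own fluorescence, cut at about 54% in these data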;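 further: plate controls were DMSO wells for no effect and 5 µM unlabelled arrestin peptide for full effect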
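Test system: GST-tagged AP2 beta2-adaptin appendage (R879A) on 4 µm glutathione beads; also added: fluorescein-tagged arrestin peptide at 50 nM final; timing: 12 min plus 1 h, RT; signal: flow cytometry, FL1 (488/535 nm); read-out: percent drop in bead-associated FITC signal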
pCIP destab: p/CIP protein destabilization | Q05BA5 | F442A p/CIP-EGFP cells, EGFP fluorescence, 16 h | decrease of EGFP signal, % at 10 µM | hit rate 0.01% among 290,000;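 active means EGFP signal decrease of at least 30% at 10 µM or well 3 SD below plate mean, unless failing retest; inactive means the rest, including hits failing retest or dose response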
Target sequence (Q05BA5 1-1403): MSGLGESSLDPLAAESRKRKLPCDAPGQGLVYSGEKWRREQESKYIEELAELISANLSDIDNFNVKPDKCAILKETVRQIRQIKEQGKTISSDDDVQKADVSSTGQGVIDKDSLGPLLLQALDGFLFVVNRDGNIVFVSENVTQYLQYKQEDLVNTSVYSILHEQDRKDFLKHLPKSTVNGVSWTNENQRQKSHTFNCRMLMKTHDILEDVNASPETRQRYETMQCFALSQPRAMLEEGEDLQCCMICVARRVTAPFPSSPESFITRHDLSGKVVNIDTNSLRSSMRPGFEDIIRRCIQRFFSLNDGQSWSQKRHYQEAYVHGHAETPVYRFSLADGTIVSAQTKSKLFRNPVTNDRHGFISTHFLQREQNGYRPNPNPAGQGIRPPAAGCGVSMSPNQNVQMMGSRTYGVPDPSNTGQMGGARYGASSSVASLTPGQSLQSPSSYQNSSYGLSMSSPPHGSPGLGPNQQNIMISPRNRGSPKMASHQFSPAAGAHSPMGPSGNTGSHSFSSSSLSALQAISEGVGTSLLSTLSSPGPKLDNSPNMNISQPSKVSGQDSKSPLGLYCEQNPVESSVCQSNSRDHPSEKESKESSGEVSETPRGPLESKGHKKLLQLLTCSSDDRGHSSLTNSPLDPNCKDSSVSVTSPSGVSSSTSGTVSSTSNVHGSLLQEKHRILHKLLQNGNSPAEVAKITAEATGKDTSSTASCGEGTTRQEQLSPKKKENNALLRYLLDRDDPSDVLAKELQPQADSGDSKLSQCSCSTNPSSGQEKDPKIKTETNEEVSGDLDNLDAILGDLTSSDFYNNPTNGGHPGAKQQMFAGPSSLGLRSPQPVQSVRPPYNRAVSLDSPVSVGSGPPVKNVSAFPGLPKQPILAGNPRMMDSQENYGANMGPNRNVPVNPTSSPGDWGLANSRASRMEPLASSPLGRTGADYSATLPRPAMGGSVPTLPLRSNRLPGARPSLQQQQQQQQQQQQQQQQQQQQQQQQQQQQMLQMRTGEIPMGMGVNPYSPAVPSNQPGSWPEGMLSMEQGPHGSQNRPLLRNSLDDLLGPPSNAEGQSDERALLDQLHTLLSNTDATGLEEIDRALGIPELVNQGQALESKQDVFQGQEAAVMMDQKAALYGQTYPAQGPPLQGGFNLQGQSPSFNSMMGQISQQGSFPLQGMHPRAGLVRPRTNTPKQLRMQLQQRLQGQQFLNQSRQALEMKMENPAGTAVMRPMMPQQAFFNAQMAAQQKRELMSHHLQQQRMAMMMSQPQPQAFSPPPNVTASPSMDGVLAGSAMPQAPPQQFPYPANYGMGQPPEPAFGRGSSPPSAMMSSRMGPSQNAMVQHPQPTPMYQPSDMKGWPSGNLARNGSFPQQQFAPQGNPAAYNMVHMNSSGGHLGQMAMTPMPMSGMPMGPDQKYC
JMJD2C inh: inhibitors of human GASC-1 (JMJD2C) demethylase; hit rate 0.069% among 330,000; Q9H3R0; inhibition, % at 2.35 µM; GST-JMJD2C(1-420) H3K9me3 demethylation, DELFIA europium;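 active means more than half of a compound's replicate wells show inhibition beyond 50%, single wells judged on their own value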;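 further: signal counts dimethyl H3K9 product captured on neutravidin plate; 0% = median of DMSO wells and 100% = 0.3 times that DMSO median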
VLA-4 inh: inhibition in a human VLA-4 binding assay; P13612; VLA-4 expressing cells, ligand binding flow cytometry; inhibition, % (about 7 µM as worked out from the volumes in the protocol); hit rate 0.2% among 330,000; AID 2557; in the data active means inhibition above about 50%
Arr-AP2 CP1: inhibitors of human beta-arrestin and AP2 interaction; shares compounds with Arrestin-AP2 inh; GST-AP2 beads, FITC arrestin peptide binding, flow cytometry; GST-fused beta2-adaptin appendage, R879A mutant; inhibition, % at 10 µM; hit rate 2% among 1,300; AID 504908;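 active means inhibition above a set limit, roughly 3 SD of non-fluorescent compound noise, cut at about 38% in these data; inactive means inhibition at or below that limit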;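 further: loss of bead fluorescence from 50 nM FITC arrestin peptide bound to appendage; 0% = negative control wells and 100% = excess unlabelled arrestin peptide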
GST-FITC bead: GST-GSH bead binding interference, counter-screen; AID 588338; inhibition, % at 10 µM; shares compounds with Arrestin-AP2 inh; hit rate 2% among 1,300; GST-fluorescein binding to GSH beads, fluorescence;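 active means inhibition above 50%, about 3 SD of the inhibition seen with non-fluorescent compounds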;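 further: fluorescein maleimide labelled GST captured on 4 micron glutathione beads; higher means more loss of bead fluorescence from quenching or blocked binding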
* marks the source's active call; other numbers are inactive results; · = no result given.

SMILES | Arrestin-AP2 inh | pCIP destab | JMJD2C inh | VLA-4 inh | Arr-AP2 CP1 | GST-FITC bead
CCOC(=O)C1CCN(c2cc3c(cc2NC(=O)c2ccccc2OCC)n(C)c(=O)n3C)CC1 | 10 | -11 | -7 | -8 | 6 | -4
NC1=NCC(O)=C1c1nc2ccccc2[nH]1 | 66* | 17 | 1 | 12 | -9 | 4
O=C(NCc1ccccc1Cl)c1cnccn1 | 21 | 10 | 0 | 9 | · | ·
CCN1C(c2ccccc2)=C(c2ccccc2)S/C1=C/C=C1\SC(=S)N(C)C1=O | 57* | -4 | · | · | -4 | 14
CC1CCN(C(=O)CN2C(=O)COc3ccc(Cl)cc32)CC1 | -2 | -5 | -3 | 1 | · | ·
Cc1ccc(/C=N/NC(=O)C2(C)CC2(Br)Br)cc1 (stereo not drawn) | 4 | 2 | 1 | 0 | · | ·
O=S(=O)(NCC(Nc1ccccc1)c1ccccc1)c1ccc(Cl)cc1 (stereo not drawn) | 6 | -3 | 1 | -3 | · | ·
CNC(=S)N1CCN(c2c(F)cc3c(=O)c(C(=O)O)cn(C4CC4)c3c2OC)CC1C (stereo not drawn) | 68* | 6 | -1 | 0 | -3 | -10
Cc1ccc(NC(=O)CCC(=O)N/N=C/c2ccc(O)cc2)cc1 | 1 | 6 | -15 | -1 | · | ·
CCOC(=O)c1c(NC(C)=O)sc2c(O)c(CN3CCN(CC)CC3)ccc12 | 64* | -7 | -6 | 10 | 15 | 2
O=C(O)/C=C\C(=O)Nc1ccc(OC(F)F)cc1 | 54* | -17 | -14 | -45 | -12 | -1
Cn1nc(NC(=O)C(C)(C)C)c2c(F)cccc21 | 10 | -13 | 35 | 2 | · | ·
COc1cccc(-c2nnc(SC(C(=O)c3c[nH]c4ccccc34)c3ccccc3)n2C)c1 (stereo not drawn) | 98* | -21 | -1 | 0 | 11 | 6
CCN(C(=O)CSc1nc2ccccc2[nH]1)C1CCS(=O)(=O)C1 (stereo not drawn) | 54* | · | · | 9 | -6 | -6
CN(CC(=O)NCCCN1CCOCC1)S(=O)(=O)c1cc(Cl)ccc1Cl | 64* | 6 | -1 | 3 | 9 | -2
COc1ccc(OCCC(=O)OCC(=O)NCc2ccco2)cc1 | 4 | 6 | 2 | 3 | · | ·
COCC(=O)Nc1nc2n(n1)C(c1ccc(Cl)cc1)CC(c1ccc(OC)cc1)N2 (stereo not drawn) | 80* | -6 | 0 | 14 | 2 | -3
COc1ccccc1NC(=O)Cn1c(=O)oc2ccccc21 | 8 | -1 | -2 | -3 | · | ·
COc1ccc(CC(=O)Nc2cc3oc4ccccc4c3cc2OC)cc1 | 1 | -6 | -1 | -13 | -4 | 4
CN1CCN(S(=O)(=O)c2cc([N+](=O)[O-])ccc2N/N=C/c2ccc(Cl)cc2)CC1 | 98* | -7 | 7 | 19 | 2 | -3
C=CCNC(=O)c1cc2cccc(OC)c2oc1=O | -15 | -12 | -12 | -11 | · | ·
COc1ccc(Cl)cc1NC(=O)COC(=O)C1CC(=O)N(Cc2ccccc2)C1 (stereo not drawn) | 58* | · | 4 | -12 | 5 | 1
CCCCn1c(N)c(N(CCOC)C(=O)COC(=O)COc2ccccc2C#N)c(=O)[nH]c1=O | 56* | · | 27 | 20 | 19 | 3
CCN(CC)c1ccc(C(=O)OCC(=O)Nc2cc3oc4ccccc4c3cc2OC)cc1 | 37 | -11 | -7 | 1 | -13 | -5
CCCc1cc(=O)[nH]c(SCC(=O)c2c[nH]c3ccccc23)n1 | 54* | -4 | -15 | -21 | 4 | 4
SMILES | Arrestin-AP2 inh | pCIP destab | JMJD2C inh | VLA-4 inh | Arr-AP2 CP1 | GST-FITC bead
O=C(/C=C/c1ccccc1)OCc1cncs1 | 9 | -4 | -7 | 0 | · | ·
CCOC(=O)c1cc(-c2ccc(OC)cc2)nc2c1c(C)nn2CCC(N)=S | 5 | 0 | 8 | 19 | · | ·
CCCCc1ccc(NC(=O)Nc2cnccn2)cc1 | 1 | -3 | 16 | 9 | 23 | -5
O=C(Nc1cccc(F)c1)c1cc(S(=O)(=O)N2CCOCC2)ccc1N1CCCC1 | 29 | · | 3 | 8 | -4 | -2
Cc1cc(C)c(OCC(=O)Nc2nc3ccccc3[nH]2)c(C)c1 | 56* | -27 | 0 | 0 | 5 | 3
CC(OC(=O)C1CC(=O)N(Cc2ccco2)C1)C(=O)Nc1ccc(F)cc1Cl (stereo not drawn) | 1 | · | 24 | 7 | · | ·
Oc1ccc(Cl)cc1CNCC1CCCO1 (stereo not drawn) | 9 | -8 | -3 | 10 | · | ·
COc1ccccc1CN1CC(C(=O)NCc2ccc(C)c(F)c2)CCC1=O (stereo not drawn) | 22 | -2 | -1 | -1 | -8 | -2
Cc1ccc(CNC(=O)CCS(=O)(=O)c2ccc(C)cc2)cc1 | 70* | -6 | -3 | -7 | -3 | -5
COC(=O)c1ccc(C(=O)OC)c(NC(=S)N2CCCCC2C)c1 (stereo not drawn) | -2 | 0 | -10 | 20 | · | ·
N=C(N)c1ccc(O)cc1 | 3 | -7 | 4 | -15 | · | ·
O=C(CCc1ccccc1Cl)Nc1ccc(S(=O)(=O)N2CCOCC2)cc1 | 59* | · | 3 | 3 | -4 | -2
O=C(CCc1ccccc1Cl)Nc1cc(S(=O)(=O)N2CCOCC2)ccc1N1CCCC1 | 30 | · | · | · | · | ·
CC12CN3CC(C)(CN(C1)C3c1ccc(Cl)cc1Cl)C2O (stereo not drawn) | 9 | 3 | -3 | 2 | · | ·
Cc1cc(C)cc(N(C(=O)c2csnn2)C(C(=O)NC2CCCCC2)c2ccncc2)c1 (stereo not drawn) | 6 | -22 | -190 | -3 | · | ·
O=C(O)[C@H]1CC=C[C@H]2CCN(Cc3ccc(Cl)c(Cl)c3)C(=O)[C@@H]12 | 67* | · | · | · | -4 | 1
O=C(NNC1=Nc2ccccc2SC1)c1cccc([N+](=O)[O-])c1 | 28 | 0 | 5 | 4 | · | ·
CSc1ccccc1OCc1cc(C(=O)N2CCCC2c2nonc2C)no1 (stereo not drawn) | -7 | -5 | -14 | -1 | · | ·
Cc1cc(NC(=O)c2ccc(F)cc2F)n(-c2nc3ccccc3[nH]2)n1 | 12 | 7 | 1 | -4 | 26 | 2
CC(=O)NCCc1c[nH]c2ccc(OCc3ccccc3)cc12 | 9 | · | -20 | 17 | · | ·
N#Cc1sc2nc(-c3cccs3)cc(-c3ccc(Cl)cc3)c2c1N | 61* | -5 | 8 | 16 | -11 | 9
O=C1C(Cl)=C(N2CCCCC2)C(=O)C(Cl)=C1c1cnc(N2CCCCC2)s1 | 98* | 0 | -2 | · | 68* | 18
O=C(NCc1ccccc1Cl)c1cnccc1C(F)(F)F | 55* | -12 | -5 | 7 | -4 | -9
CCCCN1C(=O)/C(=C2/Sc3ccc(OC)cc3N2CC)SC1=S | -5 | 16 | -9 | -13 | · | ·
CNC(=O)c1cc(S(=O)(=O)N2CC(C)OC(C)C2)ccc1N1CCCCC1 (stereo not drawn) | 16 | 14 | -15 | · | 0 | -15
CCCC(=O)Nc1ccc(C(=O)NNC(=O)c2cccc([N+](=O)[O-])c2)cc1 | 5 | -19 | 5 | 3 | · | ·
